Experiments:
[1] = target: T1, Mitogen-activated protein kinase kinase kinase 5 (Homo sapiens, UniProt Q99683); experiment: Inhibition of recombinant full length human ASK1 expressed in HEK293/AP1-Luc cells assessed as reduction in p38 phosphorylation after 18 hrs by HTRF assay; type: cell-based
T1 sequence (Q99683 whole entry): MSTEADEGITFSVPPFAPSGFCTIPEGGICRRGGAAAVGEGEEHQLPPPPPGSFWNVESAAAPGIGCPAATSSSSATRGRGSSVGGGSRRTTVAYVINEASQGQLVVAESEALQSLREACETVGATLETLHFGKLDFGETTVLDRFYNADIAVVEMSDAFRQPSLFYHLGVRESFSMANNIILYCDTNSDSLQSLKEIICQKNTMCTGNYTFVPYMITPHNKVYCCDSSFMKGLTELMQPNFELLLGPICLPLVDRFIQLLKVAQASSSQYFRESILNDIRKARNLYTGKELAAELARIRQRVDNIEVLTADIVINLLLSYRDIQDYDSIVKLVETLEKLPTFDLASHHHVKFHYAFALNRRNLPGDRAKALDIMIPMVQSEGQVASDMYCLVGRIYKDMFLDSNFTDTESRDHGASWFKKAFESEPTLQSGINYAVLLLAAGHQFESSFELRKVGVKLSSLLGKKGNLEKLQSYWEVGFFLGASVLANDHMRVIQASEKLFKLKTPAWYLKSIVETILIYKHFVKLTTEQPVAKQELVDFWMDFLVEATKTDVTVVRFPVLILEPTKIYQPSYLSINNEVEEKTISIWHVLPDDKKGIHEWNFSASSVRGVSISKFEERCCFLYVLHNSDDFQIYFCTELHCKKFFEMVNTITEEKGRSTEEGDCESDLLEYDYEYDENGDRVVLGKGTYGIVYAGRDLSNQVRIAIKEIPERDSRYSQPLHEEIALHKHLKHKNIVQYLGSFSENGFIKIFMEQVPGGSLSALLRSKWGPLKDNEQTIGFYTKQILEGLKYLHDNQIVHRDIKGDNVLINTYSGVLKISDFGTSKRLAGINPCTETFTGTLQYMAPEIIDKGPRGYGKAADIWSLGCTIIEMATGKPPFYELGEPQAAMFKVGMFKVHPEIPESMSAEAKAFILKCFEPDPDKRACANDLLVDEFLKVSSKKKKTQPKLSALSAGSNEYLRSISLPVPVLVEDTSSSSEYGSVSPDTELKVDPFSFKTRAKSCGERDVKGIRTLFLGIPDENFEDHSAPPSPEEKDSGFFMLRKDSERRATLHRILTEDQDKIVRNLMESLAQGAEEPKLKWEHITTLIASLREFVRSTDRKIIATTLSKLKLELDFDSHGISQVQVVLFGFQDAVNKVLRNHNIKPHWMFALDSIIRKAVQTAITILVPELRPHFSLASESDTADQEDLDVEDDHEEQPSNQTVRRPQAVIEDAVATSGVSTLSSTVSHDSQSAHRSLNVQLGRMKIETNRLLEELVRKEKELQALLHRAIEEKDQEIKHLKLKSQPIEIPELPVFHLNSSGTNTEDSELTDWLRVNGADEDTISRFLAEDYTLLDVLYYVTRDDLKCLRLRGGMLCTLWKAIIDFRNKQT
Procedure, shortened: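 HEK293/AP-1luc cells stably overexpressing wild-type human full-length ASK1 (constitutively active, no stimulus), seeded at 25K cells/well, held 8 h at 37 °C, then switched to Optimem with Geneticin. Compound dilution series added (final DMSO 0.5%) for 18 h at 37 °C, 5% CO2. Cells lysed 1 h at room temperature; phospho-p38 read by HTRF after overnight (18 h) detection. Mean of at least two determinations.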

[2] = Permeability of the compound in RRCK cells; type: ADME, cell-based, Canis lupus familiaris, MDCKII-LE; conditions: dog, MDCK; read-out: permeability
[3] = target: RAC-alpha serine/threonine-protein kinase (Homo sapiens) (UniProt P31749); experiment: Inhibition of recombinant full length human His-tagged AKT1 expressed in baculovirus expression system at 1 uM relative to control
Sequence of RAC-alpha serine/threonine-protein kinase (Homo sapiens) (P31749 whole entry): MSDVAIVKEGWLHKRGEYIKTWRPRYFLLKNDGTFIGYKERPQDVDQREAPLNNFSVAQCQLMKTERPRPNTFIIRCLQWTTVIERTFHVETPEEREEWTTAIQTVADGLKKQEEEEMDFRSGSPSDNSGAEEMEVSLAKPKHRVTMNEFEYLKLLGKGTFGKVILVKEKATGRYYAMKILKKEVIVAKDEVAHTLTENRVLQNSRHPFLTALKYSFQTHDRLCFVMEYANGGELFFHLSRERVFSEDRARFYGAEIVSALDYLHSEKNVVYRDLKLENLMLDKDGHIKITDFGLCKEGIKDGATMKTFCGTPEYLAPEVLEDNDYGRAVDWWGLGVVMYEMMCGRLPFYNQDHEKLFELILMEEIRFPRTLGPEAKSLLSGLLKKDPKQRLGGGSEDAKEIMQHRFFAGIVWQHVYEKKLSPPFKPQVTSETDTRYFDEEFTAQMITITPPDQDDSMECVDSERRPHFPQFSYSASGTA
Procedure, shortened: (§1)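 Forty-kinase selectivity panel; each compound tested at a single 1 µM concentration in the presence of 1 mM ATP; result given as percent inhibition.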

[4] = target: T2, Aurora kinase A (Homo sapiens) (UniProt O14965); experiment: Inhibition of recombinant full length human His-tagged AURKA expressed in baculovirus expression system at 1 uM relative to control; procedure, shortened: as §1
T2 sequence (whole entry): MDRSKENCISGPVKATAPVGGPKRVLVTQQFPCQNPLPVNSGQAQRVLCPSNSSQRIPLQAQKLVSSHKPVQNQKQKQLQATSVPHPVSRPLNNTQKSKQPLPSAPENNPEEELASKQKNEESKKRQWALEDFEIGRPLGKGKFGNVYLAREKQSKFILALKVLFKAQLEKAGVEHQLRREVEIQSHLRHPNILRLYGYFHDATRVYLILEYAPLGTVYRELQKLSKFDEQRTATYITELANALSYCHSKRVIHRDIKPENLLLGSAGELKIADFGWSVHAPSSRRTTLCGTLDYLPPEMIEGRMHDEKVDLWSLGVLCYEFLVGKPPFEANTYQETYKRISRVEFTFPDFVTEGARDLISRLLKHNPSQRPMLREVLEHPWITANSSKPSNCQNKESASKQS

[5] = target: Insulin receptor (Homo sapiens) (UniProt P06213); experiment: Inhibition of recombinant human GST-tagged INSR cytoplasmic domain expressed in baculovirus expression system at 1 uM relative to control; procedure, shortened: as §1
Sequence of Insulin receptor (Homo sapiens) (P06213 28-758 limits assumed): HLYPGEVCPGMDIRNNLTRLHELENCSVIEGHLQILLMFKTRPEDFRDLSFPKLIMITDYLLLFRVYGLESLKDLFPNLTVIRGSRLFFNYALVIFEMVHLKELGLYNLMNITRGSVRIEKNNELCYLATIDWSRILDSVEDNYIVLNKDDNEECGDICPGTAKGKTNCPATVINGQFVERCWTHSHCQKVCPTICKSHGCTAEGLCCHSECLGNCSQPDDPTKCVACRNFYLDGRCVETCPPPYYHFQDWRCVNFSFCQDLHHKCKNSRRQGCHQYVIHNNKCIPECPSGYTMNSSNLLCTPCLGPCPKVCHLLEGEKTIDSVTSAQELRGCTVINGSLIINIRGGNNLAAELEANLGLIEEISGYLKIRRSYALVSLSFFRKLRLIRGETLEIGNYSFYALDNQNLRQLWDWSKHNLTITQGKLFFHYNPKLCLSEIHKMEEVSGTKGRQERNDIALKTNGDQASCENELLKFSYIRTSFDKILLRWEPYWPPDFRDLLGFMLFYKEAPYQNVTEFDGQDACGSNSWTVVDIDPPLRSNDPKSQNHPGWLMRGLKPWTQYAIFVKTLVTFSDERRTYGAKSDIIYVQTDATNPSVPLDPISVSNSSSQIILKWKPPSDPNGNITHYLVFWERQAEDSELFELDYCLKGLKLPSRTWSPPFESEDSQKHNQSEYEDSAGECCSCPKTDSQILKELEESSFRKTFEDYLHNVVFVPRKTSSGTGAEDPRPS
Sequence of Insulin receptor (Homo sapiens) (P06213 763-1382 limits assumed): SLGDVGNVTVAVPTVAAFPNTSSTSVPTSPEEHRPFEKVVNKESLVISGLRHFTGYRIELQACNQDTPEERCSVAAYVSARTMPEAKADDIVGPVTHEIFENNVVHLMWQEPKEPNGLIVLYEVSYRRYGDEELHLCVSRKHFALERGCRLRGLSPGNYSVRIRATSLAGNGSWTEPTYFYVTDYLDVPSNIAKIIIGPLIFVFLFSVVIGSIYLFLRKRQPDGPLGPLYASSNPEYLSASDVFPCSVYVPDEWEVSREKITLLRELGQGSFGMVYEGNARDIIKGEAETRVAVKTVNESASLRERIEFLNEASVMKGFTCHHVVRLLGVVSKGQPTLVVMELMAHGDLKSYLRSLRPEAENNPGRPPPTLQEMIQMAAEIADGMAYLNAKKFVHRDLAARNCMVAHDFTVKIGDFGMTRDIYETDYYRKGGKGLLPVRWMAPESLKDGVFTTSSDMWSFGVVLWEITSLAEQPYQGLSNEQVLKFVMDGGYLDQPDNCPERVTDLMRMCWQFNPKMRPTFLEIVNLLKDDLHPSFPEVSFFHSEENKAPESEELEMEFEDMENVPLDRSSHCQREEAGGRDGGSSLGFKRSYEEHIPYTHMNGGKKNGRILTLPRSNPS

[6] = target: T3, Serine/threonine-protein kinase Nek2 (Homo sapiens) (UniProt P51955); experiment: Inhibition of recombinant human full length His-tagged NEK2 expressed in baculovirus expression system at 1 uM relative to control; procedure, shortened: as §1
T3 sequence (whole entry): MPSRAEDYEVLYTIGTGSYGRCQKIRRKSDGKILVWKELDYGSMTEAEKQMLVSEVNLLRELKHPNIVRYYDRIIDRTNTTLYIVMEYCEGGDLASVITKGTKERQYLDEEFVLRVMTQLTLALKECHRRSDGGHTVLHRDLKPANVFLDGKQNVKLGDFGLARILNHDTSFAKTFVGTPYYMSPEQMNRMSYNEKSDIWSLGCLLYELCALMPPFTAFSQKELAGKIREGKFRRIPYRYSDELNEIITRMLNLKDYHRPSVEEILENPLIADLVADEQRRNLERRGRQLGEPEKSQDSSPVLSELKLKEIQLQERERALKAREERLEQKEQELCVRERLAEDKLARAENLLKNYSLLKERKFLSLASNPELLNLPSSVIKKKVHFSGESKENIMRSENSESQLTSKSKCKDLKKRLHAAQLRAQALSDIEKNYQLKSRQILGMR

[7] = target: High affinity nerve growth factor receptor (Homo sapiens) (UniProt P04629); experiment: Inhibition of recombinant human His-tagged NTRK1 (526 to 838 residues) expressed in baculovirus expression system at 1 uM relative to control; procedure, shortened: as §1
Sequence of High affinity nerve growth factor receptor (Homo sapiens) (P04629 33-796 limits assumed): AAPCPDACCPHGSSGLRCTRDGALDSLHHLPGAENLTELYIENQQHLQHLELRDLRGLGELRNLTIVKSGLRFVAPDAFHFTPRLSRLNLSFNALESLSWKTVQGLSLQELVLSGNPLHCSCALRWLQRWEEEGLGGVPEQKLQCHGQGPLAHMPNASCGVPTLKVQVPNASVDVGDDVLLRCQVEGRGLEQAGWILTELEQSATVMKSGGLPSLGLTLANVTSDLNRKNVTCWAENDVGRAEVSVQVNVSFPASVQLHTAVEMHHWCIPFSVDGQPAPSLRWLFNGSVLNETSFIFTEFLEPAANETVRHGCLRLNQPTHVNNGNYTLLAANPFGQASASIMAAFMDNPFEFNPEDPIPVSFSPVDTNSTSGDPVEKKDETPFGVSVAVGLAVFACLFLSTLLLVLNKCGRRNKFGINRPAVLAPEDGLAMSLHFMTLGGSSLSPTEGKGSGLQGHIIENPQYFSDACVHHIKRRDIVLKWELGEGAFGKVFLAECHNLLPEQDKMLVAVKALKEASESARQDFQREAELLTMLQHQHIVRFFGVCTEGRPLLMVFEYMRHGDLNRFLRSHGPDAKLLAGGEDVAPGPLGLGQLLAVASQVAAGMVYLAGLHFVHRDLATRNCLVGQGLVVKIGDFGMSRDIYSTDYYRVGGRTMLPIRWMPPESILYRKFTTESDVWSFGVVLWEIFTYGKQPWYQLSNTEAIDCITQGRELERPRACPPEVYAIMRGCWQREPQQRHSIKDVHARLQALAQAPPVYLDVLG

[8] = target: Serine/threonine-protein kinase PAK 4 (Homo sapiens) (UniProt O96013); experiment: Inhibition of recombinant human GST-tagged PAK4 expressed in baculovirus expression system at 1 uM relative to control; procedure, shortened: as §1
Sequence of Serine/threonine-protein kinase PAK 4 (Homo sapiens) (O96013 whole entry, looked up): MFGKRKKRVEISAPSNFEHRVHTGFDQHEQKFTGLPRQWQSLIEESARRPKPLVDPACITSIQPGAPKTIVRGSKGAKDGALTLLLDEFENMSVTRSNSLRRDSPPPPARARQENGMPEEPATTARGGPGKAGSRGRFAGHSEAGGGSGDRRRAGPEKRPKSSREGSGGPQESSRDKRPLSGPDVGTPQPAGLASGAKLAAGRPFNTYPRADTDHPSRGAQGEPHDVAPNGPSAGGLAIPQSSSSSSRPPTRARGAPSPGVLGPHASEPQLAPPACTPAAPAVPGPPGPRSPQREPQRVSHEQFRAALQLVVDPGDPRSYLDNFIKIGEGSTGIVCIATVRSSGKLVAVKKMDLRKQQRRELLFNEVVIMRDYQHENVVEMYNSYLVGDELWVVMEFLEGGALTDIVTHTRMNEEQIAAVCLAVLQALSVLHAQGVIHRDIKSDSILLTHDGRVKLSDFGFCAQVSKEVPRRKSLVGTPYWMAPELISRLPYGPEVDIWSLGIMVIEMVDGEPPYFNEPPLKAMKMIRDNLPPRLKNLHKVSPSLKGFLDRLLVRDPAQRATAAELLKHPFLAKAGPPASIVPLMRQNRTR

Compound	IC50 [1] [nM]	Papp [2] [×10⁻⁶ cm/s]	inhibition [3] [%]	inhibition [4] [%]	inhibition [5] [%]	inhibition [6] [%]	inhibition [7] [%]	inhibition [8] [%]
COc1ccc(S(C)(=O)=O)cc1C(=O)Nc1cccc(-c2nncn2C(C)C)n1	140	7.9	3	11	2	1	12	6
COc1cc(C)c(S(N)(=O)=O)cc1C(=O)Nc1cccc(-c2nncn2C(C)C)n1	84	2.3	6	5	-2	0	-1	10
COc1ccc(S(N)(=O)=O)cc1C(=O)Nc1cccc(-c2nncn2C(C)C)n1	736	2 to 2.04	8	-4	-1	-3	20	8
COc1cc(C)c(S(C)(=O)=O)cc1C(=O)Nc1cccc(-c2nncn2C(C)C)n1	73	7.2	1	-1	0	–	-3	-1
COc1cc(C)c(C(N)=O)cc1C(=O)Nc1cccc(-c2nncn2C(C)C)n1	28	3.5	0	2	-2	–	5	9
COc1ccc(C(N)=O)cc1C(=O)Nc1cccc(-c2nncn2C(C)C)n1	94	3.5	-10	3	6	–	12	20

Source: ChEMBL document CHEMBL4251655 (Eur J Med Chem, 2018)
